In ChEMBL document CHEMBL1148781, “Phenylimidazole derivatives of 4-pyridone as dual inhibitors of bacterial enoyl-acyl carrier protein reductases FabI and FabK” (J Med Chem, 2007):
≈ marks a conversion by molar mass, not a printed value.

Assays:
K562 = experiment: Cytotoxicity against human K562 cells; format: functional, cell-based
Streptococcus pneumoniae = experiment: Antibacterial activity against Streptococcus pneumoniae KU197; format: functional
Outline: (§1)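 Broth microdilution per NCCLS M7-A6; MIC taken as lowest concentration preventing visible growth. Strains: S. aureus ATCC29213 and S. pneumoniae KU197 (PRSP).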

[1] = target: T1, Enoyl-(Acyl-carrier-protein) reductase (Streptococcus pneumoniae, UniProt Q9FBC5); experiment: Inhibition of Streptococcus pneumoniae FabK
T1 sequence (Q9FBC5 whole entry): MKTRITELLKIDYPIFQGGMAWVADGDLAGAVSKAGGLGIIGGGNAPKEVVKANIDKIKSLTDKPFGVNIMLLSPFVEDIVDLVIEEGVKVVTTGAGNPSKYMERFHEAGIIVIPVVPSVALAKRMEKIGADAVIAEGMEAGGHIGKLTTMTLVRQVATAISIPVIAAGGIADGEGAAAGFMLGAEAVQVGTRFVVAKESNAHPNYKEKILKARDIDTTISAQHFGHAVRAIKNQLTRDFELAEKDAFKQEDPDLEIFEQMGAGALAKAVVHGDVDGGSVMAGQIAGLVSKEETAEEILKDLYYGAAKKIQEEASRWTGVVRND
Outline: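 C-terminal His-tagged FabK from S. pneumoniae R6, expressed in E. coli BL21(DE3) with 1 mM IPTG, Ni-NTA purified, used at 2 µg/mL. Buffer 100 mM MES pH 7.0, 100 mM NH4Cl, 0.2 mM crotonoyl-CoA, 0.4 mM NADH; enzyme-initiated. Absorbance at 340 nm read for 10 min at room temperature; IC50 = concentration giving 50% activity reduction.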

Staphylococcus aureus = experiment: Antibacterial activity against Staphylococcus aureus ATCC 29213; format: functional; outline: as §1
[2] = Inhibition of Escherichia coli FabI
Outline: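 His-tagged E. coli FabI (gene from E. coli DH5α, expressed in E. coli TOP10 with arabinose induction, Ni-NTA purified) at 50 µg/mL in 100 mM sodium phosphate pH 7.4 with 0.25 mM crotonoyl-CoA and 0.4 mM NADH. Reaction started by enzyme addition; NADH consumption followed at 340 nm for 10 min at room temperature; IC50 = concentration halving activity.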

For Cc1c(Cc2c(Cl)cccc2Cl)c(=O)ccn1CCc1ccc(-c2c[nH]c(CNC(=O)Nc3ncc(S(C)(=O)=O)s3)n2)cc1, the IC50 (K562) was > 69000 nM, the MIC (Streptococcus pneumoniae) was 1 µg/mL (≈ 1.49 µM) and the IC50 [1] was 9.4 nM. For the same molecule, the MIC (Staphylococcus aureus) was > 32 µg/mL and the IC50 [2] was 310 nM.
With O=C([O-])COc1ccc(-c2cnc(CNC(=O)Nc3ncc(Sc4ccccn4)s3)[nH]2)cc1.[Na+] the MIC (Streptococcus pneumoniae) was > 32 µg/mL, the IC50 [1] was 34 nM and the IC50 [2] was > 32000 nM.
With Cc1c(Cc2c(Cl)cccc2Cl)c(=O)ccn1Cc1ccc(-c2c[nH]c(CNC(=O)Nc3ncc(Br)s3)n2)cc1 the IC50 (K562) was > 69000 nM, the MIC (Streptococcus pneumoniae) was > 32 µg/mL and the IC50 [1] was 11000 nM. The MIC (Staphylococcus aureus) was > 32 µg/mL and the IC50 [2] was 820 nM.
For Cc1c(Cc2c(Cl)cccc2Cl)c(=O)ccn1C/C=C/c1ccc(-c2c[nH]c(CNC(=O)Nc3ncc(Br)s3)n2)cc1, the IC50 (K562) was > 69000 nM, the MIC (Streptococcus pneumoniae) was > 32 µg/mL and the IC50 [1] was 9000 nM. The MIC (Staphylococcus aureus) was > 32 µg/mL and the IC50 [2] was 290 nM.
In the case of Cc1c(Cc2c(Cl)cccc2Cl)c(=O)ccn1CCc1ccc(-c2c[nH]c(CNC(=O)Nc3ncc[nH]3)n2)cc1, the IC50 (K562) is reported as > 69000 nM, the MIC (Streptococcus pneumoniae) is reported as > 32 µg/mL and the IC50 [1] is reported as > 32000 nM. The MIC (Staphylococcus aureus) was > 32 µg/mL and the IC50 [2] was 930 nM.
For O=C(NCc1ncc(-c2ccccc2)[nH]1)Nc1ncc(Sc2ccccn2)s1, the MIC (Streptococcus pneumoniae) was 2 µg/mL (≈ 4.9 µM), the IC50 [1] was 42 nM and the IC50 [2] was > 32000 nM.
With O=C(NCc1ncc(-c2ccc(Br)cc2)[nH]1)Nc1ncc(Sc2ccccn2)s1 the MIC (Streptococcus pneumoniae) was 0.25 µg/mL (≈ 0.513 µM), the IC50 [1] was 2.4 nM and the IC50 [2] was > 32000 nM.
With Cc1c(Cc2c(Cl)cccc2Cl)c(=O)ccn1CCc1ccc(-c2c[nH]c(CNC(=O)Nc3ncc(Sc4ccccn4)s3)n2)cc1 the IC50 (K562) was > 69000 nM, the MIC (Streptococcus pneumoniae) was 2 µg/mL (≈ 2.85 µM) and the IC50 [1] was 16 nM. The MIC (Staphylococcus aureus) was > 32 µg/mL and the IC50 [2] was 560 nM.
For CS(=O)(=O)c1ccc2nc(NC(=O)NCc3nc(-c4ccccc4)c[nH]3)sc2c1, the MIC (Staphylococcus aureus) was > 64 µg/mL and the IC50 [2] was > 32000 nM.
For Cn1cc(CNC(=O)/C=C/c2cnc3c(c2)CCC(=O)N3)c2ccccc21, the MIC (Streptococcus pneumoniae) was > 32 µg/mL, the IC50 [1] was > 32000 nM and the MIC (Staphylococcus aureus) was 0.063 µg/mL (≈ 0.175 µM). The IC50 [2] was 200 nM.
With Cc1c(Cc2c(Cl)cccc2Cl)c(=O)ccn1CCc1ccc(-c2c[nH]c(CNC(=O)Nc3nc4ccc(S(C)(=O)=O)cc4s3)n2)cc1 the IC50 (K562) was > 69000 nM, the MIC (Streptococcus pneumoniae) was 0.5 µg/mL (≈ 0.693 µM) and the IC50 [1] was 4.5 nM. For the same molecule, the MIC (Staphylococcus aureus) was > 32 µg/mL and the IC50 [2] was 380 nM.
With Cc1c(Cc2c(Cl)cccc2Cl)c(=O)ccn1CCCc1ccc(-c2c[nH]c(CNC(=O)Nc3ncc(Br)s3)n2)cc1 the IC50 (K562) was > 69000 nM, the MIC (Streptococcus pneumoniae) was > 32 µg/mL and the IC50 [1] was 6600 nM. For the same molecule, the MIC (Staphylococcus aureus) was > 32 µg/mL and the IC50 [2] was 340 nM.
With O=C(NCc1ncc(-c2cccc(Br)c2)[nH]1)Nc1ncc(Sc2ccccn2)s1 the MIC (Streptococcus pneumoniae) was 16 µg/mL (≈ 32.8 µM), the IC50 [1] was 5.3 nM and the IC50 [2] was > 32000 nM.
In the case of Cc1c(Cc2c(Cl)cccc2Cl)c(=O)ccn1CCc1ccc(-c2c[nH]c(CNC(=O)Nc3ncc(Br)s3)n2)cc1, the IC50 (K562) is reported as > 69000 nM, the MIC (Streptococcus pneumoniae) is reported as 8 µg/mL (≈ 11.9 µM) and the IC50 [1] is reported as 29 nM. For the same molecule, the MIC (Staphylococcus aureus) was > 32 µg/mL and the IC50 [2] was 570 nM.
In the case of Cc1c(Cc2c(Cl)cccc2Cl)c(=O)ccn1/C=C/c1ccc(-c2c[nH]c(CNC(=O)Nc3ncc(Br)s3)n2)cc1, the IC50 (K562) is reported as > 69000 nM, the IC50 [1] is reported as > 30000 nM and the IC50 [2] is reported as > 32000 nM.
With Oc1cc(Cl)ccc1Oc1ccc(Cl)cc1Cl [TRICLOSAN] the IC50 [1] was > 32000 nM, the MIC (Staphylococcus aureus) was 0.063 µg/mL (≈ 0.218 µM) and the IC50 [2] was 900 nM.
